LMPTP inh – blocks human LMPTP phosphatase; P24666; recombinant LMPTP-A, OMFP fluorogenic substrate, fluorescence intensity; inhibition, % at 20 µM; 0.22% of 360,000 active; AID 651560;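 active = compounds that cut the enzyme signal by at least half of the control window in the single-dose screen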;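 note: plate controls were DMSO wells with enzyme plus substrate for no effect and substrate without enzyme for full effect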
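Test system: LMPTP-A, protein tyrosine phosphatase of low molecular weight; Input: 0.625 nM enzyme; Incubation: 50 min dark incubation at room temperature; Signal: endpoint fluorescence intensity from OMFP dephosphorylation; Read-out basis: % inhibition versus control wells.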
SUMO1 PPI mod – modulators of human SUMO1-mediated protein-protein interactions. P63165. SUMO1 binding to a labelled peptide, TR-FRET, 1 h. inhibition, % at 20 µM. 0.33% of 360,000 active; in the data active = inhibition above about 37%
F508del corr – CFTR F508del correction in bronchial cells; CFBE cells, YFP halide quenching; stimulated with forskolin plus potentiator P3; % fluorescence drop versus neutral controls; activity (quench increase), % at 7.58 µM; 0.36% of 350,000 active;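 active = mean added fluorescence quench of at least 8% versus neutral control, with both replicates also reaching 8%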;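 note: cells transiently co-express mutant CFTR-F508del with the halide-sensitive YFP; corrector assay measuring rescue of mutant channel to the surface after 24 h compound exposure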
DNMT1 block – DNMT1 (human) enzyme inhibition. P26358. DNMT1 molecular beacon, Hinp1I cleavage, fluorescence. inhibition (reported as % activation of signal), % at 10 µM. 0.83% of 360,000 active. AID 588458; in the data active = inhibition above about 50%
STEP inh – blocks human striatal-enriched tyrosine phosphatase | 0.25% of 360,000 active | inhibition, % at 20 µM | AID 588621 | recombinant STEP, OMFP fluorogenic substrate, fluorescence | P54829;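 active = inhibition at 20 µM, scaled per plate between control wells, above about 37%, limit read from the data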;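 note: 0% = DMSO with enzyme and substrate and 100% = substrate only without enzyme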
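Material: STEP (striatal-enriched tyrosine phosphatase) enzyme, cell-free | Medium: 50 mM Bis-Tris pH 6.0 with 2.5 mM DTT and 0.005% Tween 20 | Read-out: Percent inhibition scaled to no-enzyme and uninhibited-enzyme controls, plate-pattern corrected | Signal: Fluorescence read at 480 nm ex / 540 nm em | Times: 20 min reaction, room temperature, in the dark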
Scp1 inh – Scp-1 (human) phosphatase inhibition | Recombinant Scp1, phosphopeptide, malachite green phosphate absorbance | inhibition, % at 20 µM | 0.88% of 340,000 active;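 active = inhibition above about 50% at 20 µM, limit read from the data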;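 note: plate controls were DMSO wells with enzyme for no effect and wells lacking enzyme for full effect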
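Assay system: SCP-1 catalytic fragment, aa 76-261 | Buffer or medium: Tris acetate buffer pH 5.5 with MgCl2 and Tween-20 | Compound: One concentration, 20 µM, with 1.0% DMSO | Also added: Phospho 17-mer peptide substrate | Signal: Absorbance at 630 nm | Incubation: 45 min enzyme reaction at room temperature | Measure: % inhibition of SCP-1 phosphate liberation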
Scp1 confirm – Scp-1 (human) inhibition, single-dose confirmed; shares compounds with Scp1 inh; recombinant SCP-1 catalytic domain, phosphate release, malachite green absorbance; inhibition, % at 20 µM; 61% of 2,500 active;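 note: plate controls were DMSO with enzyme for no effect and buffer wells lacking enzyme for full effect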
MG interference – counter-screen for Scp-1 inhibitors: colorimetric interference. shares compounds with Scp1 inh. Colorimetric interference counterscreen, malachite green absorbance 630 nm. apparent inhibition (interference), % at 20 µM. 2,500 tested, under 10 active;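 note: compounds added after enzyme reaction finished so only phosphate colour detection is probed; plate controls were DMSO wells with completed Scp-1 reaction for no effect and substrate wells lacking enzyme for full effect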
Scp1 DSF – validation of human Scp-1 inhibitors by thermal shift binding | thermal shift relative to vanadate control, % at 40 µM | 25% of 1,500 active | AID 540329 | shares compounds with Scp1 inh | Recombinant SCP1, Sypro Orange thermal shift Tm;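 active = substances whose mean melting-temperature shift, as a percentage of the reference inhibitor's shift, reaches about 5.3%, limit read from the data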;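 note: 0% = Tm of DMSO wells and 100% = Tm with sodium orthovanadate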
The depositor's hits bear a star; . = not tested or not shown; ! = not active in a repeat. Rows were chosen to be rich in hits. Some 1.6% of all compounds tested hit in one or more screens of this group.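 Rule for the calls, unless noted: active = inhibition of at least 30% at 20 µM; inactive = the rest.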

SMILES	LMPTP inh	SUMO1 PPI mod	F508del corr	DNMT1 block	STEP inh	Scp1 inh	Scp1 confirm	MG interference	Scp1 DSF
CCOc1ccccc1N=C1SCCCN1C	0.1	-1.0	.	1.7	0.5	54.7*	66.6*	-11.5	-6.8
Cn1c[n+](C)cc1C(O)c1ccccc1 (centres undefined)	-0.8	-0.2	.	-0.9	-2.2	92.2*!	84.3*	-10.9	-1.3
CCOP(=O)(OCC)C1(O)C(=O)Nc2ccccc21 (centres undefined)	-2.5	-6.5	.	8.3	-2.5	-1.2	.	.	.
O=C1c2ccccc2-c2cc3ccccc3cc21	1.1	-25.4	2.6	2.5	-0.4	-7.7	.	.	.
CN(C)CC#Cc1ccc([C@@H]2[C@@H](CO)N3CCCCN(C(=O)Cc4ccccn4)C[C@H]23)cc1	.	.	0.6	.	.	.	.	.	.
O=C(O)[C@H]1[C@H](CO)[C@H]2Cn3c(ccc(-c4cccnc4)c3=O)[C@@H]1N2S(=O)(=O)c1ccccc1F	.	.	-0.2	.	.	.	.	.	.
CC(=O)N1CCCSC1=Nc1ccccc1	-1.9	3.9	0.6	2.3	-0.3	-7.4	.	.	.
COC(=O)[C@@H]1[C@@H](CO)[C@@H]2Cn3c(cccc3=O)[C@@H]2N1CC1CC1	.	.	-1.2	.	.	.	.	.	.
CCOC(=O)C1=C(C(=O)OCC)C2(c3ccccc3)c3ccccc3C1(C)N2C (centres undefined)	.	.	0.1	.	.	.	.	.	.
O=C(O)c1ccccc1-c1ccc(C=C2C(=O)N(c3ccccc3)C(=S)N(c3ccccc3)C2=O)o1	3.8	24.0	1.3	27.7	4.3	58.3*	54.1*	-11.4	1.9
CCCCCC(=O)N[C@@H](c1ccccc1)[C@@H](O)C(=O)O[C@H]1C[C@@]2(O)[C@@H](OC(=O)c3ccccc3)C3[C@](C)(C(=O)[C@H](O)C(=C1C)C2(C)C)[C@@H](OC1OCC(O)C(O)C1O)C[C@H]1OC[C@@]31OC(C)=O (some centres undefined)	-0.3	24.9	-0.6	-0.6	-1.0	-12.8	-14.2	-8.5	.
CC(C)[N+]12CCC(CC1)C(C(O)(c1ccccc1)c1ccccc1)C2 (centres undefined)	-1.3	3.1	-0.4	0.7	-4.3	98.7*	87.1*	-11.5	-27.3
O=C(O)CCn1cc(C=C2C(=O)NC(=O)NC2=O)c(-c2ccc(Br)cc2)n1	-1.9	3.3	.	4.8	3.5	8.0	.	.	.
CC[N+]12CCC(CC1)C(C(O)(c1ccccc1)c1ccccc1)C2 (centres undefined)	-1.4	3.7	7.4	2.4	2.7	-0.8	.	.	.
O=C(Cc1cccnc1)N1CCCCN2[C@@H](CO)[C@H](c3ccc(/C=C/c4ccccc4)cc3)[C@@H]2C1	.	.	-0.9	.	.	.	.	.	.
N#Cc1ccc(-c2ccc([C@H]3[C@@H](CO)N4CCCCN(C(=O)Cc5ccccc5)C[C@H]34)cc2)cc1	.	.	-0.1	.	.	.	.	.	.
C[n+]1c(-c2ccccc2)c2cc(N)ccc2c2ccc(N)cc21	81.0*	45.7*	3.8	61.2*	5.9	-3.8	.	.	.
CCCC[N+]12CCC(CC1)C(C(=O)c1cccs1)C2 (centres undefined)	-0.1	-7.0	.	-2.9	-2.4	98.0*	103.1*	6.1	-4.5
COC(=O)[C@H]1[C@H](CO)[C@H]2Cn3c(ccc(-c4ccccc4F)c3=O)[C@@H]1N2Cc1cccnc1	.	.	0.8	.	.	.	.	.	.
CCC(C)NC(=O)c1c(N)n(CCCOC)c2nc3ccccc3nc12 (centres undefined)	5.2	41.3*	.	38.5	-0.3	-2.2	.	.	.
CC(=O)Nc1ccc(N=Cc2c(O)n(Cc3ccco3)c(=O)[nH]c2=O)cc1	1.1	55.2*	-1.0	2.2	6.3	72.5*	51.0*	-6.5	-5.5
CNC(C(=O)c1ccccc1)C(OC(C)=O)c1cccc([N+](=O)[O-])c1 (centres undefined)	-0.3	-21.6	-2.1	-3.6	1.2	87.7*	-10.2	-10.1	.
COc1ccc(C#Cc2ccc([C@H]3[C@@H](CO)N4CCCCN(C(=O)Cc5ccccc5)C[C@@H]34)cc2)cc1	.	.	5.5	.	.	.	.	.	.
Cc1cc(/C=C2/C(=O)NC(=O)N(C)C2=O)c(C)n1-c1ccccc1	2.0	-9.6	-2.6	1.7	-2.9	-6.5	.	.	.
COc1ccc(-c2ccc([C@@H]3[C@@H](CO)N4CCCCN(C(=O)Cc5ccncc5)C[C@@H]34)cc2)cc1	.	.	-0.5	.	.	.	.	.	.
SMILES	LMPTP inh	SUMO1 PPI mod	F508del corr	DNMT1 block	STEP inh	Scp1 inh	Scp1 confirm	MG interference	Scp1 DSF
CCN(CC)P(=O)(c1n(CC)cc[n+]1CC)N(CC)CC	2.7	2.6	-2.1	2.2	-2.9	102.8*	79.9*	-19.1	-9.8
C[n+]1ccc(-c2ccncc2)cc1	-4.9	-24.8	0.7	-1.1	1.5	95.6*	3.6	-9.3	.
CCCNC(=O)N1[C@@H]2Cn3c(ccc(-c4ccccc4OC)c3=O)[C@H]1[C@@H](C(=O)O)[C@@H]2CO	.	.	0.8	.	.	.	.	.	.
CCC(CO)(C(=O)OC1C[N+]2(C)CCC1CC2)c1ccccc1 (centres undefined)	-0.4	-2.3	-1.4	1.1	1.0	93.8*	80.5*	-16.9	-0.8
O=C(O)CCn1cc(C=C2C(=O)NC(=S)NC2=O)c(-c2cccc(Cl)c2)n1	-0.4	7.8	0.0	-0.1	-2.1	67.1*	42.4*	-13.4	-18.5
CC(C)CC(NC(=O)CCCNC(=O)CCC(=O)OC1O[C@H]2OC3(C)CC[C@H]4[C@H](C)CCC(C1C)C24OO3)C(=O)O (some centres undefined)	-1.0	-1.5	4.0	3.6	-4.0	95.1*	-12.2	-13.1	.
COC(=O)[C@@H]1[C@@H](CO)[C@@H]2Cn3c(ccc(-c4ccccc4)c3=O)[C@H]1N2C(=O)c1ccccc1F	.	.	0.3	.	.	.	.	.	.
COc1cc2c(cc1OC)-c1c(OC)c(OC)cc3c1[C@H](C2)[N+](C)(C)CC3	0.1	1.0	-4.1	1.9	1.5	54.8*	12.0	-11.4	.
COC(=O)[C@H]1[C@H](CO)[C@H]2Cn3c(ccc(C4=CCCCC4)c3=O)[C@@H]1N2Cc1ccccc1OC	.	.	2.1	.	.	.	.	.	.
CC1CCCC(C2(O)C(=O)Nc3ccccc32)C1=O (centres undefined)	-2.7	2.8	.	-1.8	-6.6	57.3*	1.7	-14.5	.
CCOC(=O)C1=C(C)c2ccccc2OC1(C(=O)OCC)c1ccccc1 (centres undefined)	-1.4	5.6	3.9	6.8	-3.6	102.9*	39.1*	-17.5	-30.9

Screens as filed in PubChem BioAssay.
